Experimental data from ChEMBL document CHEMBL3593234, “Lanostane Triterpenes from the Tibetan Medicinal Mushroom Ganoderma leucocontextum and Their Inhibitory Effects on HMG-CoA Reductase and α-Glucosidase” (J Nat Prod, 2015).

Assays:
[1] = Inhibition of alpha-glucosidase (unknown origin); design: species or system Homo sapiens
Outline: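 Baker's yeast enzyme with phosphate buffer; absorbance read at 405 nm. Compound-free controls and enzyme-free blanks used. % inhibition = [(ODcontrol − ODcontrol blank) − (ODtest − ODtest blank)]/(ODcontrol − ODcontrol blank) × 100.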

[2] = biological target: T1, 3-hydroxy-3-methylglutaryl-coenzyme A reductase (Sus scrofa, UniProt Q1W675); experiment: Inhibition of pig liver microsomes HMG-CoA reductase incubated for 5 mins in using HMG-CoA and NADPH by colorimetric method
T1 sequence (Q1W675 whole entry): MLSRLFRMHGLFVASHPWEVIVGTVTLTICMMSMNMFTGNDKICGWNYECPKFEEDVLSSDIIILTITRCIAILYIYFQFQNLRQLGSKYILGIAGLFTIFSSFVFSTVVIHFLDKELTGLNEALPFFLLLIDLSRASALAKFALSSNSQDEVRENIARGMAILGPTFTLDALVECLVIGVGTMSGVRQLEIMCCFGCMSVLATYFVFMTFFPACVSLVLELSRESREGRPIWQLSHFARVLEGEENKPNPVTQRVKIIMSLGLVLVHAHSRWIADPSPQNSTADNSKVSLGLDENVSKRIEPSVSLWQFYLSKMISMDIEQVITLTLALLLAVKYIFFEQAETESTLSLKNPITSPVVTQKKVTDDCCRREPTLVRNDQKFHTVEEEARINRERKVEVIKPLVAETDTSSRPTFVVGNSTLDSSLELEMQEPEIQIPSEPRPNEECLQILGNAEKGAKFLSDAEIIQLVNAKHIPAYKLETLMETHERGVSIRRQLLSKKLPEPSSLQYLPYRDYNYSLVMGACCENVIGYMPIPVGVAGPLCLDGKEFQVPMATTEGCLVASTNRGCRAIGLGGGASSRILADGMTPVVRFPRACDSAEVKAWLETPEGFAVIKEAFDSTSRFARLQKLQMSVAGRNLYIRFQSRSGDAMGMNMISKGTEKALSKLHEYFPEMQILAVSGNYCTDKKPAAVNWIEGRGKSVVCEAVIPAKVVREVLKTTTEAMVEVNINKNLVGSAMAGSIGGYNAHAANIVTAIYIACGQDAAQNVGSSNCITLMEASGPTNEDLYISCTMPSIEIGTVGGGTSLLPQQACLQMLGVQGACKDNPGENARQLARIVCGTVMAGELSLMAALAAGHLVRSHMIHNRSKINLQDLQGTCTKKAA
Outline: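 Pig liver microsomal HMG-CoA reductase at about 4 U/mL final, with compound at 2.5–80 μM final and 200 μM HMG-CoA. Buffer was 0.1 mol/L potassium phosphate pH 7.0 with EDTA, dithiothreitol and BSA. After 5 min at 37 °C, 100 μM NADPH was added for 15 min at 37 °C. Absorbance was read at 340 nm, with percent inhibition from blank-corrected OD.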

[3] = biological target: Sucrase-isomaltase, intestinal (Rattus norvegicus, UniProt P23739); experiment: Inhibition of sucrase in rat intestinal mucosa pre-incubated for 40 mins using sucrose substrate; format: tissue-based
Sucrase-isomaltase, intestinal, sequence (P23739 1-1013 limits assumed): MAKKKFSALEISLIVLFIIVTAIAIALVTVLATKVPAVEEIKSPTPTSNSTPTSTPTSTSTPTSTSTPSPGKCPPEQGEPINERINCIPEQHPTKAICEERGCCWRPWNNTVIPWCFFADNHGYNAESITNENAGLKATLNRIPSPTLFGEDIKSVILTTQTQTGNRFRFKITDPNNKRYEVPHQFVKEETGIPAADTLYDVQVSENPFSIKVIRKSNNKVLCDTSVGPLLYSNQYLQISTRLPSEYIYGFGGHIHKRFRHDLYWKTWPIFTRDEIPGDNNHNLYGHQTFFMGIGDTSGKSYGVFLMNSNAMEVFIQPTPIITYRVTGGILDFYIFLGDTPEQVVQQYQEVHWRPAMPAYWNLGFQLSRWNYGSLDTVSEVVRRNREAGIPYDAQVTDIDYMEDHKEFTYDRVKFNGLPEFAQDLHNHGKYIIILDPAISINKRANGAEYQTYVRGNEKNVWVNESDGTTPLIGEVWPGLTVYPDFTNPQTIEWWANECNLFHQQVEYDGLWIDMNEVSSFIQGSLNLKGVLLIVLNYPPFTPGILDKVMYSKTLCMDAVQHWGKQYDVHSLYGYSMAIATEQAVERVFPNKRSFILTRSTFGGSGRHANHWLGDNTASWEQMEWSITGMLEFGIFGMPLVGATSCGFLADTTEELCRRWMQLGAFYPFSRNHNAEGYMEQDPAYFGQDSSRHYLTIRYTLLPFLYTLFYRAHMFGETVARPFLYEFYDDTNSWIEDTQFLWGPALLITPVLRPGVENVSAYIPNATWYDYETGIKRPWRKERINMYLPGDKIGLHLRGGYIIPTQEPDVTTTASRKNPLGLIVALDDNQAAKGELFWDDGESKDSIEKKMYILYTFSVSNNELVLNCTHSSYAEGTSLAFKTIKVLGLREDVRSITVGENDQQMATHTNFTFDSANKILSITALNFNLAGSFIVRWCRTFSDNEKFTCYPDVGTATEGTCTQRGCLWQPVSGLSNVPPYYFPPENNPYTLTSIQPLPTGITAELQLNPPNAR
Sucrase-isomaltase, intestinal, sequence (P23739 1014-1841 limits assumed): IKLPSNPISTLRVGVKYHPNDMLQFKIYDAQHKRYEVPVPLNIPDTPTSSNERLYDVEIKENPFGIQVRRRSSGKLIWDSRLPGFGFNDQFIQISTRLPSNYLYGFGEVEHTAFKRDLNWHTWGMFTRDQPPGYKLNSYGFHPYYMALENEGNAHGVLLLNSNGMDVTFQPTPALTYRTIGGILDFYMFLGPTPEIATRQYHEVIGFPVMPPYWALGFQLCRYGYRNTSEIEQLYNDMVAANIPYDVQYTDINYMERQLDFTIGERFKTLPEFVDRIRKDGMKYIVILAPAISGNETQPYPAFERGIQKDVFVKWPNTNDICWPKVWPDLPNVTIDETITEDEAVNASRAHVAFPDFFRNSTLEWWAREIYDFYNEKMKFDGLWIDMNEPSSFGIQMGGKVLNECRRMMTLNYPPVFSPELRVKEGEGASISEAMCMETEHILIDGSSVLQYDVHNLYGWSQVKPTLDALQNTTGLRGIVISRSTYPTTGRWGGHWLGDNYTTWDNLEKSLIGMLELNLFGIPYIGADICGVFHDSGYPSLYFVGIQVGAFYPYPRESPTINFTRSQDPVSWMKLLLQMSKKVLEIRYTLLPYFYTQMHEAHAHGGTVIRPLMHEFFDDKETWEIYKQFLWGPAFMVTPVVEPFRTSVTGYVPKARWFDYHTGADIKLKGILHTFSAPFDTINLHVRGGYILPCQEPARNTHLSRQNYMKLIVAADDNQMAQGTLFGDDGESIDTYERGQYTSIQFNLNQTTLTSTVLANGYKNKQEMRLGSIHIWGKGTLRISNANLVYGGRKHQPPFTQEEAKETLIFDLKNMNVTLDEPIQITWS
Outline: (§1)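 Rat intestinal mucosa powder (1.0 g) was suspended in 3 mL 0.9% saline and sonicated at 4 °C (12 × 30 s), then spun at 10000g, 4 °C, 30 min; the supernatant served as enzyme. Compound in DMSO was mixed with substrate (maltose, sucrose or p-nitrophenyl-α-D-glucopyranoside) in 0.1 M phosphate buffer pH 6.9 and preincubated 40 min. Glucose was read by GOD kit at 550 nm, with blank-corrected percent inhibition.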

[4] = Inhibition of alpha-glucosidase in rat intestinal mucosa pre-incubated for 40 mins using p-nitrophenyl-alpha-D-glucopyranoside substrate; format: tissue-based; outline: as §1
[5] = Inhibition of Baker's yeast alpha-glucosidase; design: species or system Saccharomyces cerevisiae
Outline: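 Baker's yeast α-glucosidase assay read by absorbance at 405 nm. Control wells got phosphate buffer instead of compound, and blanks got buffer instead of enzyme. Percent inhibition was calculated from blank-corrected OD of test versus control wells.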

[6] = test system: K562; experiment: Cytotoxicity against human K562 cells by MTT method; format: functional, cell-based; conditions: Homo sapiens, K562
[7] = test system: PC-3; experiment: Cytotoxicity against human PC3 cells by MTT method; format: functional, cell-based; conditions: Homo sapiens, PC-3
[8] = biological target: T2, 3-hydroxy-3-methylglutaryl-coenzyme A reductase (Homo sapiens, UniProt P04035); experiment: Inhibition of HMG-CoA reductase (unknown origin)
T2 sequence (P04035 whole entry): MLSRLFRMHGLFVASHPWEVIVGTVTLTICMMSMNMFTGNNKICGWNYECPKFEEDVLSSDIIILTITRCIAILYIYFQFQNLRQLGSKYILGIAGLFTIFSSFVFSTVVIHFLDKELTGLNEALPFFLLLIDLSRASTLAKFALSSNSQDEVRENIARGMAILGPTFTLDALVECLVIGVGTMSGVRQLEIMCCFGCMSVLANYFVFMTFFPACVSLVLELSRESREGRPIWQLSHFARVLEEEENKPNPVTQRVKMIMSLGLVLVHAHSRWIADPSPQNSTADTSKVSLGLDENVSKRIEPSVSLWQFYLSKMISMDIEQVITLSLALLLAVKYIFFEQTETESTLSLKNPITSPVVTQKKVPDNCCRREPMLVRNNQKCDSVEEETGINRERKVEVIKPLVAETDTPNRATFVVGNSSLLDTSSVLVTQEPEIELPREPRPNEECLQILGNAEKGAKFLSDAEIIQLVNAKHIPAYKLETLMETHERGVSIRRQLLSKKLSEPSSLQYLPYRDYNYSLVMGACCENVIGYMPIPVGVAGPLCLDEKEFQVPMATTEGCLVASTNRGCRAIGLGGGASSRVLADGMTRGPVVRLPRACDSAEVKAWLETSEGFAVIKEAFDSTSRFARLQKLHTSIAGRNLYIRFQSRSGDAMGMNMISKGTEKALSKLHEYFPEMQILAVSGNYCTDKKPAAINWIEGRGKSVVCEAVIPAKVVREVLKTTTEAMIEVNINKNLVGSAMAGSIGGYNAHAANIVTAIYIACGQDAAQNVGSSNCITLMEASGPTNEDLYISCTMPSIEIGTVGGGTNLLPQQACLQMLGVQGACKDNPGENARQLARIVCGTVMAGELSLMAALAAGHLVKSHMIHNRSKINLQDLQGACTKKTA
Outline: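 Pig liver microsomal enzyme (about 4 U/mL final), colorimetric. Compounds at 2.5–80 μM final with HMG-CoA (200 μM final) in 0.1 mol/L potassium phosphate pH 7.0 (3.5 mmol/L EDTA, 10 mmol/L DTT, 0.1 g/L BSA). Preincubated 5 min at 37 °C, then NADPH (100 μM final) added for 15 min at 37 °C. A340 read; % inhibition against enzyme-free blanks and compound-free controls.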

IC50 [2] | IC50 [3] | IC50 [4] | IC50 [5] | Compound | IC50 [1] | IC50 [6] | IC50 [7] | IC50 [8]
– | – | – | – | C/C(=C\CC[C@@H](C)[C@H]1CC[C@@]2(C)C3=CC[C@H]4C(C)(C)[C@@H](O)CC[C@]4(C)C3=CC[C@]12C)CO [GANODEROL B] | 120 µM | – | – | –
18.9 µM | 8.4 µM | 1.5 µM | 13.6 µM | CC(C)=CCC/C(C)=C/CC/C(=C/Cc1cc(O)ccc1O)C(=O)OC[C@@](C)(O)[C@@H](O)CC[C@@H](C)[C@H]1CC[C@@]2(C)C3=CC[C@H]4C(C)(C)C(=O)CC[C@]4(C)C3=CC[C@]12C | – | 48.6 µM | 58.4 µM | –
> 100 µM | 18.5 µM | 9.3 µM | 5.9 µM | CC(C)=CCC/C(C)=C/CC/C(=C/Cc1cc(O)ccc1O)C(=O)OC[C@@](C)(O)[C@@H](O)CC[C@@H](C)[C@H]1CC[C@@]2(C)C3=C(CC[C@]12C)[C@@]1(C)CCC(=O)C(C)(C)[C@@H]1CC3=O | – | 10.7 µM | 10.8 µM | –
– | – | – | – | C/C(=C\CC[C@@H](C)[C@H]1C[C@H](O)[C@@]2(C)C3=CC[C@H]4C(C)(C)C(=O)CC[C@]4(C)C3=CC[C@]12C)C(=O)O | – | – | – | 21.7 µM
– | – | – | – | C/C(=C\CC[C@@H](C)[C@H]1CC[C@@]2(C)C3=C(CC[C@]12C)[C@@]1(C)CC[C@H](O)C(C)(C)[C@@H]1CC3=O)C(=O)O | – | – | – | 22.3 µM
